Source: ChEMBL document CHEMBL1154747, “Synthesis and cytotoxic evaluation of beta-alkyl or beta-aryl-delta-methyl-alpha-methylene-delta-lactones. Comparison with the corresponding gamma-lactones” (Eur J Med Chem, 2010)

Legend:
Assay type in all cases: functional, cell-based
[1] = test system: NALM-6; experiment: Cytotoxicity against human NALM6 cells after 48 hrs by MTT assay; conditions: NALM-6, 48 h
Procedure, shortened: (§1)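 HL-60 (promyelocytic) and NALM-6 (lymphoblastic) human leukemia cells in RPMI 1640 with 10% heat-inactivated FBS, streptomycin/penicillin, 37 °C, 5% CO2; exponentially growing cells seeded 8 × 10^3/well. Compounds from fresh DMSO stocks diluted in medium, 10^-7 to 10^-3 M, 46 h, then MTT 2 h; formazan dissolved in 20% SDS/50% DMF pH 4.7, A562/630. IC50 from concentration-response curves, ≥3 experiments.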

[2] = test system: L1210; experiment: Cytotoxicity against mouse L1210 cells after 48 hrs by MTT assay; conditions: L1210, 48 h
Procedure, shortened: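 Mouse L-1210 leukemia cells in RPMI 1640 with 10% FCS, gentamycin 50 µg/mL and 0.02 M HEPES; seeded at 1.5 × 10^3 cells/mL, drug added after 24 h, then 48 h further incubation. Cell number relative to untreated control by tetrazolium dye method; IC50 from concentration-survival curves by non-linear (quasi-Newton) fitting, mean of at least three experiments.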

[3] = test system: HL-60; experiment: Cytotoxicity against human HL60 cells after 48 hrs by MTT assay; conditions: HL-60, 48 h; procedure, shortened: as §1

Row | SMILES | IC50 [1] [µM] | IC50 [2] [µM] | IC50 [3] [µM]
1 | C=C1C(=O)O[C@@H](C)[C@@H]1c1ccc2c(c1)OCO2 (relative stereo) | 5 | 0.8 | 5.35
2 | C=C1C(=O)O[C@@H](C)[C@@H]1c1ccc(C)cc1 (relative stereo) | 4.39 | 1.5 | 5.01
3 | C=C1C(=O)O[C@@H](C)[C@@H]1c1ccc(Br)cc1 (relative stereo) | 1.1 | 0.58 | 6.66
4 | C=C1C(=O)O[C@H](C)[C@@H]1c1ccc(C)cc1 (relative stereo) | 5.97 | 5.5 | 5.62
5 | C=C1C(=O)O[C@H](C)[C@@H]1c1ccc2c(c1)OCO2 (relative stereo) | 4.7 | 1.4 | 33.3
6 | C=C1C(=O)O[C@H](C)[C@@H]1c1ccc([N+](=O)[O-])cc1 | 3.77 | 1.9 | 21.7
7 | C=C1C(=O)OC(C)CC1c1ccc(OC)cc1 (stereo not drawn) | 5.76 | 0.8 | 5.95
8 | C=C1C(=O)O[C@@H](C)[C@@H]1c1ccc(OC)cc1 (relative stereo) | 5.42 | 1.95 | 5.56
9 | C=C1C(=O)OC(C)CC1c1ccc2c(c1)OCO2 (stereo not drawn) | 5.46 | 7 | 5.52
10 | C=C1C(=O)OC(C)CC1c1ccccc1OC (stereo not drawn) | 6.26 | 2.1 | 6.44
11 | C=C1C(=O)OC(C)CC1c1ccc([N+](=O)[O-])cc1 (stereo not drawn) | 3.42 | 1.2 | 6.12
12 | C=C1C(=O)OC(C)CC1C(C)C (stereo not drawn) | 56.4 | 44.4 | 61.2
13 | C=C1C(=O)O[C@H](C)[C@@H]1c1ccc(Br)cc1 (relative stereo) | 4.25 | 7.8 | 4.28
14 | C=C1C(=O)OC(C)CC1C1CCCCC1 (stereo not drawn) | 15.8 | 13 | 40.6
15 | C=C1C(=O)O[C@H](C)[C@@H]1c1ccc(OC)cc1 (relative stereo) | 5.59 | 4.4 | 4.82
16 | C=C1C(=O)OC(C)CC1c1ccc(Br)cc1 (stereo not drawn) | 4.51 | 1.75 | 4.77
